ChEMBL document CHEMBL1275586, “Phenotypic susceptibility to bevirimat in isolates from HIV-1-infected patients without prior exposure to bevirimat” (Antimicrob Agents Chemother, 2010)

What was measured:
Format in all cases: functional, MT2
[1] = test system: Human immunodeficiency virus 1; test: Antiviral activity against Human immunodeficiency virus 1 isolate 31 harboring Gag-capsid I138L, S173T, V215L, I223N, M228L, G248Q, N252H, T280V and E312D mutant gene and protease I13V, K14R/K, M36I, S37N, I64V, H69K and I72V mutant gene infected in human MT-2 cells by XTT-assay relative to wild-type
Outline: (§1)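 Patient Gag-protease (SfoI-XmaI) fragments were ligated into the pXXLAI backbone, with colonies pooled to keep quasispecies. Virus came from 293T transfection, harvested at 2 days. MT-2 infection at 37°C used an input giving XTT signal-to-noise of 2.5–4.0 (≈MOI 0.001). Cells at ≈17,000/well with drug dilutions, 5 days, 37°C; XTT 1 h, A450–650. EC50 from % cell death; fold change vs wild-type LAI.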

[2] = test system: Human immunodeficiency virus 1; test: Antiviral activity against Human immunodeficiency virus 1 isolate 2 harboring Gag-capsid A146P, S173A, V215L, H219P, E230D, N252S, R264K, L268M and A340G mutant gene and protease L10I, I15V, K20R, M36I, S37N, M46I, L63P, T80A, V82A, N83H, I84V, I85T and L90M mutant gene infected in human MT-2 cells by XTT-assay relative to wild-type; outline: as §1
[3] = test system: Human immunodeficiency virus 1; test: Antiviral activity against Human immunodeficiency virus 1 isolate 26 harboring Gag-capsid I138L, A146S, I147L, E312D, A326S, L337M, and A340G mutant gene and protease T4S, L10F, V11L, I13V, I15V, K20A, V32I, L33F, M36I, S37D, K43T, M46I, I54L, I62V, L63P, A71I, I72K, G73T, I84V,I85V, L89V and L90M mutant gene infected in human MT-2 cells by XTT-assay relative to wild-type; outline: as §1
[4] = test system: Human immunodeficiency virus 1; test: Antiviral activity against Human immunodeficiency virus 1 isolate 23 harboring Gag-capsid I138L, V215L, E319D, A340G, G357S and V362I mutant gene and protease L10V, V11L, V32I, L33F, E34Q, E35D, M36L, S37T, M46I, I47V, G48V, I54M, I62V, L63P, I64V, I72V, T74S, V77I, V82A, I84V and T91S mutant gene infected in human MT-2 cells by XTT-assay relative to wild-type; outline: as §1
[5] = test system: Human immunodeficiency virus 1; test: Antiviral activity against Human immunodeficiency virus 1 isolate 25 harboring Gag-capsid I138M, S173A, V215L, N252S, I256T, S310T/S, A340G and E345D mutant gene and protease L10F, V11I, I13V, K20I, V32I, L33F, E34Q, E35D, M36I, S37N, K43T, M46I, F53Y, I54L, Q61N, I62V, L63T, I64V, A71L, T74S, L76V, I84V, L90M and I93L mutant gene infected in human MT-2 cells by XTT-assay relative to wild-type; outline: as §1
[6] = test system: Human immunodeficiency virus 1; test: Antiviral activity against Human immunodeficiency virus 1 isolate 32 harboring Gag-capsid, I138L, A146P, I147L, V159I, V215L, I223A, N252S/N, T280V and S310T and protease R41K/R, I62V, L63P, V77I and I93L mutant gene infected in human MT-2 cells by XTT-assay relative to wild-type; outline: as §1
[7] = test system: Human immunodeficiency virus 1; test: Antiviral activity against Human immunodeficiency virus 1 isolate 12 harboring Gag-capsid I138L E207D, V215L, V218P, H219Q, M228I, G248T, T280S, E312D, A340G, G357S and V362I mutant gene and protease S37N, I62V/I, L63P, I64L and V82I mutant gene infected in human MT-2 cells by XTT-assay relative to wild-type; outline: as §1
[8] = test system: Human immunodeficiency virus 1; test: Antiviral activity against Human immunodeficiency virus 1 isolate 21 harboring Gag-capsid I138L, A146P, I147L/I, V159I/V, E211D, V215L, N252H/N, R286K/R and K331R/K mutant gene and protease E35D, M36I, S37N, I62V and L63C mutant gene infected in human MT-2 cells by XTT-assay relative to wild-type; outline: as §1
[9] = test system: Human immunodeficiency virus 1; test: Antiviral activity against Human immunodeficiency virus 1 isolate 38 harboring Gag-capsid I138L, I147L, V215L, H219Q/H, I223V, N252H, P292S, A336S/A and A340G mutant gene and protease E35D, S37A and L63P mutant gene infected in human MT-2 cells by XTT-assay relative to wild-type; outline: as §1
[10] = test system: Human immunodeficiency virus 1; test: Antiviral activity against Human immunodeficiency virus 1 isolate 4 harboring Gag-capsid A146P, V159I, K162R, Q182S, T186I, V215L, I223G/V, N252G, P255A, E260D, E312D and G357S mutant gene and protease L10R, S37N, M46L, I62V, L63P, A71V, T74S, V82T, L90M and I93L mutant gene infected in human MT-2 cells by XTT-assay relative to wild-type; outline: as §1
[11] = test system: Human immunodeficiency virus 1; test: Antiviral activity against Human immunodeficiency virus 1 isolate 37 harboring Gag-capsid V135I, I138P, V143I, Q182H, V215L/V, V218P/A, H219Q, I223V, E230D, N252S, T280A, R286K, K302R and G357S mutant gene and protease S37D, R41K, L63P and I93L mutant gene infected in human MT-2 cells by XTT-assay relative to wild-type; outline: as §1
[12] = test system: Human immunodeficiency virus 1; test: Antiviral activity against Human immunodeficiency virus 1 isolate 24 harboring Gag-capsid I138L, V159I, V215L, I223A, T239S, N252S, T280V, R286K, S310T and V362I mutant gene and protease L10V, I13V, I15V, K20R, D30N, V32I, L33F, E35D, M36I, S37N, K43T, M46I, I47V, F53L, I54L, I62V, L63P, I66F, A71V, T74S, V82A, N88D, L89V, L90M and I93V mutant gene infected in human MT-2 cells by XTT-assay …
[13] = test system: Human immunodeficiency virus 1; test: Antiviral activity against Human immunodeficiency virus 1 isolate 10 harboring Gag-capsid I138L, I147L, V159I, V215L, G248A, I256V, T280V, R286K and N315H mutant gene and protease L10I, K20R, E35D, M36I, S37N, R41K, K45R, F53L, I54V, L63P, I64V, A71T, V82A, L90M and I93L mutant gene infected in human MT-2 cells by XTT-assay relative to wild-type; outline: as §1
[14] = test system: Human immunodeficiency virus 1; test: Antiviral activity against Human immunodeficiency virus 1 isolate 28 harboring Gag-capsid I138M mutant gene and protease L10I, I13V, L23I, L33F, S37N, M46I, I54V, K55R, R57K, Q58E, D60E, I62V, L63P, A71I, I72V, L76V, V77I, V82A, I84V, I85V, L89M, L90M and I93L mutant gene infected in human MT-2 cells by XTT-assay relative to wild-type; outline: as §1
[15] = test system: Human immunodeficiency virus 1; test: Antiviral activity against Human immunodeficiency virus 1 isolate 34 harboring Gag-capsid I138L, I147L, V159I, V215L, T280V, A309C, S310T, E312D and G357S mutant gene and protease L10I, I13V, E35D, S37N, I62V, L63P and I64M mutant gene infected in human MT-2 cells by XTT-assay relative to wild-type; outline: as §1
[16] = test system: Human immunodeficiency virus 1; test: Antiviral activity against Human immunodeficiency virus 1 isolate 35 harboring Gag-capsid V159I, I223T, N252S, A326S/A, A340G and G357S mutant gene and protease I15V, G16E, E35D, S37N, L63H and I72V mutant gene infected in human MT-2 cells by XTT-assay relative to wild-type; outline: as §1
[17] = test system: Human immunodeficiency virus 1; test: Antiviral activity against Human immunodeficiency virus 1 isolate 27 harboring Gag-capsid I138L, S173T/S, V215L, L268M, R275K/R, T280V, S310T, E319D and G357S and protease L10I, I15V, L19V, V32I, L33F, M46I, I54V, K55R, R57K, L63P, C67F, H69Q, A71V, G73C/G, V82A, L90M and Q92K mutant gene and deletion at A341 in Gag- capsid infected in human MT-2 cells by XTT-assay relative to wild-type; outline: as §1
[18] = test system: Human immunodeficiency virus 1; test: Antiviral activity against Human immunodeficiency virus 1 isolate 1 harboring Gag-capsid I138L, V159I, E203D, V215L, I223V, T280V, E312D and V323I mutant gene and protease L10I, K20R, M36I, S37N, G48V, I54M, I62V, L63P, A71V, I72V, V82A, I84V, L90M and I93L/I mutant gene infected in human MT-2 cells by XTT-assay relative to wild-type; outline: as §1
[19] = test system: Human immunodeficiency virus 1; test: Antiviral activity against Human immunodeficiency virus 1 isolate 29 harboring Gag-capsid I138M, A146P, R286K, T303V and A326S mutant gene and protease L10F, I13V, V32I, M36L, S37N, L38W, P39Q, M46I, I47V, I50V, I62V, L63P, A71I, I72V and V82A mutant gene infected in human MT-2 cells by XTT-assay relative to wild-type; outline: as §1
[20] = test system: Human immunodeficiency virus 1; test: Antiviral activity against Human immunodeficiency virus 1 isolate 30 harboring Gag-capsid I138L, V215L, R286K and Q311A mutant gene and protease I13V, E35D, S37N and L63P mutant gene infected in human MT-2 cells by XTT-assay relative to wild-type; outline: as §1
[21] = test system: Human immunodeficiency virus 1; test: Antiviral activity against Human immunodeficiency virus 1 isolate 6 harboring Gag-capsid I138L and V215L mutant gene and protease L10I, S37N, M46L, G48V, R57K, L63P, I66F, A71V, V82T and I84V mutant gene infected in human MT-2 cells by XTT-assay relative to wild-type; outline: as §1

| SMILES | fold change (FC) [1] | fold change (FC) [2] | fold change (FC) [3] | fold change (FC) [4] | fold change (FC) [5] | fold change (FC) [6] | fold change (FC) [7] | fold change (FC) [8] | fold change (FC) [9] | fold change (FC) [10] | fold change (FC) [11] | fold change (FC) [12] | fold change (FC) [13] | fold change (FC) [14] | fold change (FC) [15] | fold change (FC) [16] | fold change (FC) [17] | fold change (FC) [18] | fold change (FC) [19] | fold change (FC) [20] | also measured |
| --- | --- | --- | --- | --- | --- | --- | --- | --- | --- | --- | --- | --- | --- | --- | --- | --- | --- | --- | --- | --- | --- |
| COC(=O)N[C@H](C(=O)N[C@@H](Cc1ccccc1)[C@@H](O)CN(Cc1ccc(-c2ccccn2)cc1)NC(=O)[C@@H](NC(=O)OC)C(C)(C)C)C(C)(C)C [ATAZANAVIR] | 1.9 | 10.7 | 571 | 521 | 184 | 1.2 | 1.2 | 0.8 | 1.2 | 13.3 | 0.9 | 590 | 8.5 | 14.4 | 1.6 | 0.9 | 52.1 | 62.9 | 3.2 | 0.9 | fold change (FC) [21]: 29.2 |
| Cc1cccc(C)c1OCC(=O)N[C@@H](Cc1ccccc1)[C@@H](O)C[C@H](Cc1ccccc1)NC(=O)[C@H](C(C)C)N1CCCNC1=O [LOPINAVIR] | 1.1 | 15.5 | 46.5 | 203 | 58.9 | 0.5 | 1.1 | 0.6 | 0.9 | 15.2 | 0.8 | 69 | 15.3 | 99.3 | 1.4 | 1 | 29.2 | 22.1 | 89.3 | 0.7 | fold change (FC) [21]: 3.4 |
